ChEMBL document CHEMBL4411287, “Discovery and optimization of a series of 3-substituted indazole derivatives as multi-target kinase inhibitors for the treatment of lung squamous cell carcinoma” (Eur J Med Chem, 2019)
pIC50: −log10 of the molar value. Calls of active or inactive are those of the source. No cut-off for these calls is given here.

Key:
[1] = molecular target: Macrophage colony-stimulating factor 1 receptor (Homo sapiens) (UniProt P07333); experiment: Inhibition of CSF-1R (unknown origin) at 100 nM relative to control
NCI-H2286 [2] = experiment: Antitumor activity against human NCI-H2286 cells xenografted in SCID mouse assessed as tumor growth inhibition at 10 mg/kg, po qd for 10 consecutive days relative to control; format: functional; details: read-out: TGI
Procedure, shortened: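 NCI-H2286 xenograft established by s.c. fragment implantation. At 100-150 mm³ mice were randomized (vehicle n=10, treated n=5) and given compound orally once daily for 10 days. Tumour volume = length×width²/2, measured twice weekly. TGI taken on the final day from change in volume relative to vehicle, with Student's t-test.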

NCI-H2286 [3] = experiment: Antiproliferative activity against human NCI-H2286 cells harboring DDR2 mutation after 72 hrs by CCK8 assay; format: functional, cell-based; details: NCI-H2286, 72 h
Procedure, shortened: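 Cells seeded at low density in growth medium and compounds added the next day. Incubated 72 h, then proliferation read by sulforhodamine B, MTT or CCK-8. IC50 obtained by four-parameter concentration-response curve fitting.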

[4] = molecular target: Tyrosine-protein kinase JAK2 (Homo sapiens) (UniProt O60674); experiment: Inhibition of JAK2 (unknown origin) at 10 nM relative to control
Chain of Tyrosine-protein kinase JAK2 (Homo sapiens) (O60674 whole entry, the tested form may be a part): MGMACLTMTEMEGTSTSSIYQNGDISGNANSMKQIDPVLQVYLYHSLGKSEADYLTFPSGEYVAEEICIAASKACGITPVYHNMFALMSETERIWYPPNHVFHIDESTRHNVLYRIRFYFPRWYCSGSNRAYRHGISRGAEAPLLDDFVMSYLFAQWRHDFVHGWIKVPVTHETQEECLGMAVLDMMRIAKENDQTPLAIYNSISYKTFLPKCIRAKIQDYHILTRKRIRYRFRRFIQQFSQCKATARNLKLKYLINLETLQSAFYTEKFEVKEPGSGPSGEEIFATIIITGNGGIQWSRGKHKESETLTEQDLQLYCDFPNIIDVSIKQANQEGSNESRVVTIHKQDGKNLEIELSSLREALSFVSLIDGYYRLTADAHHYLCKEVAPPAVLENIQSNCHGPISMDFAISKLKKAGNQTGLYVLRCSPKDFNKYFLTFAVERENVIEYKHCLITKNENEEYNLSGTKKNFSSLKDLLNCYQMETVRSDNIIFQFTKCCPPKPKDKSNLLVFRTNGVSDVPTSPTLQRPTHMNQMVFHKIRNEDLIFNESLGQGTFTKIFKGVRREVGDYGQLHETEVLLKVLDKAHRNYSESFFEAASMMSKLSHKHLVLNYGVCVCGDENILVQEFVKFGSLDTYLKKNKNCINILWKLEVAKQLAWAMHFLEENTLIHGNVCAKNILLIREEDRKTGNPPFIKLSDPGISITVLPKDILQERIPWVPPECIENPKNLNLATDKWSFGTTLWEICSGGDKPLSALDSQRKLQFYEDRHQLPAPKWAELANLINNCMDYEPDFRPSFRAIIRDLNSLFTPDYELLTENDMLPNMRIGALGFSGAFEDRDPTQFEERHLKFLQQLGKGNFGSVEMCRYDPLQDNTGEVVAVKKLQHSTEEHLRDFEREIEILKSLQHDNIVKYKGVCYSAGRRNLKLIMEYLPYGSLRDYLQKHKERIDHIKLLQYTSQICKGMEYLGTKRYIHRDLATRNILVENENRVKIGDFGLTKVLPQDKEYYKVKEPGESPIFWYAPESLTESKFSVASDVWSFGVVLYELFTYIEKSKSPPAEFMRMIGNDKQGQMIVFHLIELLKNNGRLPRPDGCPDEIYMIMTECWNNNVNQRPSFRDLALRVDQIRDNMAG
Procedure, shortened: (§1)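 Purified recombinant kinase domains run in ELISA on precoated poly(Glu,Tyr) 4:1 (20 µg/mL) with 10 µM ATP in 50 mM HEPES pH 7.4, 50 mM MgCl2, 0.5 mM MnCl2, 0.2 mM Na3VO4, 1 mM DTT; 1% DMSO control; 60 min at 37 °C. Phosphotyrosine read by PY99 antibody, HRP anti-mouse IgG, OPD/H2O2 at 490 nm; inhibition = [1−A490/A490control]×100%; two separate experiments.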

[5] = molecular target: Mitogen-activated protein kinase 3 (Homo sapiens) (UniProt P27361); experiment: Inhibition of ERK1 (unknown origin) at 10 nM relative to control
Chain of Mitogen-activated protein kinase 3 (Homo sapiens) (P27361 whole entry, the tested form may be a part): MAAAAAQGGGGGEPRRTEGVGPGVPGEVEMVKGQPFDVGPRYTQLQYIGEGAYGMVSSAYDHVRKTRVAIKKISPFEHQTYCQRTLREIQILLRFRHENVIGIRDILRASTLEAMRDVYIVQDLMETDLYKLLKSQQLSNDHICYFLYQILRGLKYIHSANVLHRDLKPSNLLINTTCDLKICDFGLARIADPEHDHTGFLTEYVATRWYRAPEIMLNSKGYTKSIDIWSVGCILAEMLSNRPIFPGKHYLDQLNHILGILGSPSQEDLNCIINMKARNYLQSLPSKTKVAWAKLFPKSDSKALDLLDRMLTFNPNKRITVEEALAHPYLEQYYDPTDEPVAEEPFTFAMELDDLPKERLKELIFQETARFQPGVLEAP

[6] = molecular target: Mitogen-activated protein kinase 1 (Homo sapiens) (UniProt P28482); experiment: Inhibition of ERK2 (unknown origin) at 100 nM relative to control
Chain of Mitogen-activated protein kinase 1 (Homo sapiens) (P28482 whole entry): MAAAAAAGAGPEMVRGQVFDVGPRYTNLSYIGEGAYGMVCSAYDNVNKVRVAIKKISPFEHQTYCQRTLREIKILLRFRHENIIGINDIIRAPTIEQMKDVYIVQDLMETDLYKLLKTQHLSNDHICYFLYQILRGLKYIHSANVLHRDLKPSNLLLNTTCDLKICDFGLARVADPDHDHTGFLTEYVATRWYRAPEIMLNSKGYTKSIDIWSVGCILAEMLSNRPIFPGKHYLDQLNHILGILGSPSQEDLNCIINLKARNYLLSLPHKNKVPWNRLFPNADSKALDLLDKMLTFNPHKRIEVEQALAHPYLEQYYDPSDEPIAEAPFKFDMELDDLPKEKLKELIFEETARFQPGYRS

[7] = molecular target: Mitogen-activated protein kinase 3 (Homo sapiens) (UniProt P27361); experiment: Inhibition of ERK1 (unknown origin) at 1000 nM relative to control
[8] = tested on: T1, Discoidin domain-containing receptor 2 (Homo sapiens), Q16832 [I638F]; experiment: Inhibition of DDR2 I638F mutant in human NCI-H2286 cells assessed as decrease in AKT phosphorylation at […] after 2 hrs by Western blot analysis; format: cell-based
T1 sequence (whole entry): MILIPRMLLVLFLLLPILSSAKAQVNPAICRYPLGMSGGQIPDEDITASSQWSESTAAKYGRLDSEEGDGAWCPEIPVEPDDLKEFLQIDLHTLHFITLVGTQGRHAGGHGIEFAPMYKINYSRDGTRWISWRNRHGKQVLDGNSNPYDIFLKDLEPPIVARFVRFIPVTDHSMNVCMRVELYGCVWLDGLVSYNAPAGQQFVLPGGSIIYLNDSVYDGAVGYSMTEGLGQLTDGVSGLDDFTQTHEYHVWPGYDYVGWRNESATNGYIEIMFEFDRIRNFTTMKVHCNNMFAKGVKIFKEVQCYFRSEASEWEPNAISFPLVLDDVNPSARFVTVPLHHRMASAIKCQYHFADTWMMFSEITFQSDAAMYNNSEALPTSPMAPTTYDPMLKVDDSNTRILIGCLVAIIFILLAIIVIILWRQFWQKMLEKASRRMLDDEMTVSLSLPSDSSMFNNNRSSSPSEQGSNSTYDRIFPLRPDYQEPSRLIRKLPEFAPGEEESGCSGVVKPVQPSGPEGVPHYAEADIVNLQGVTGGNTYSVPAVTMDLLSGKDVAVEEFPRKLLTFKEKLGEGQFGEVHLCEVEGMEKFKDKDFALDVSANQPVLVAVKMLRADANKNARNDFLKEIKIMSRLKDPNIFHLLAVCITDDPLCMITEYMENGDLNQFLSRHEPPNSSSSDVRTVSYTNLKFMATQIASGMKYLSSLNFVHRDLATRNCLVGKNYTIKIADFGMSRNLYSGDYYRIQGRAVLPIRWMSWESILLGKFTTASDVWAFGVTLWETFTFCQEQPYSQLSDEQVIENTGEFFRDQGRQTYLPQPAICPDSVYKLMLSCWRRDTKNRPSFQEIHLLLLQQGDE
Procedure, shortened: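 NCI-H2286 cells exposed to compound for 2 h at 37 °C and lysed in SDS sample buffer. Lysates run on 10% SDS-PAGE and blotted to nitrocellulose. Membranes probed for phospho- and total DDR2, ERK and Akt, with GAPDH as loading control, and detected by HRP secondary antibody and enhanced chemiluminescence.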

[9] = molecular target: Fibroblast growth factor receptor 1 (Homo sapiens, UniProt P11362); experiment: Inhibition of FGFR1 (unknown origin) after 60 mins by ELISA
Chain of Fibroblast growth factor receptor 1 (P11362 whole entry): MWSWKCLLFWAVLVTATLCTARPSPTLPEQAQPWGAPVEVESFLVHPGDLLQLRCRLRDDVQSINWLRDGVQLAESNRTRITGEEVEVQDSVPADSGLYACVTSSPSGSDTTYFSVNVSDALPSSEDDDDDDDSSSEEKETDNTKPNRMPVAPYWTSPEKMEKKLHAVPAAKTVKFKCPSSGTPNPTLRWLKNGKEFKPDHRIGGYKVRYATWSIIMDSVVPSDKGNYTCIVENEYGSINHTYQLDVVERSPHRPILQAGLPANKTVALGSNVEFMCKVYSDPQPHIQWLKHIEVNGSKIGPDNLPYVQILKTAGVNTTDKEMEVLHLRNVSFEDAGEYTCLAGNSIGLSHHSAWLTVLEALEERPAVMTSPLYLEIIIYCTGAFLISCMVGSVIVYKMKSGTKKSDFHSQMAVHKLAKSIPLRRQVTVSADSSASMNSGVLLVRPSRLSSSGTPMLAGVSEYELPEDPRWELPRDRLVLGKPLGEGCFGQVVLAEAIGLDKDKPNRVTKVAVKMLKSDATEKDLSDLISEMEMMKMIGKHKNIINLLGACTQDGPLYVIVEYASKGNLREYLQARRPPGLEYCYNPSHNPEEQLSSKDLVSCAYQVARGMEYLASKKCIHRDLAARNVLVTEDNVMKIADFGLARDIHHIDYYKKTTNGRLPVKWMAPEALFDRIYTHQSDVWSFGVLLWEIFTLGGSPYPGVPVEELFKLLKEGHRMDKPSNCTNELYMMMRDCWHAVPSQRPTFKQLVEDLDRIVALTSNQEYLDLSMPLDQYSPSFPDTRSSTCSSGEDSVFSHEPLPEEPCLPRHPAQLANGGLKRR

[10] = molecular target: Vascular endothelial growth factor receptor 2 (Homo sapiens) (UniProt P35968); experiment: Inhibition of VEGFR2 (unknown origin) at 100 nM relative to control
Chain of Vascular endothelial growth factor receptor 2 (Homo sapiens) (P35968 whole entry): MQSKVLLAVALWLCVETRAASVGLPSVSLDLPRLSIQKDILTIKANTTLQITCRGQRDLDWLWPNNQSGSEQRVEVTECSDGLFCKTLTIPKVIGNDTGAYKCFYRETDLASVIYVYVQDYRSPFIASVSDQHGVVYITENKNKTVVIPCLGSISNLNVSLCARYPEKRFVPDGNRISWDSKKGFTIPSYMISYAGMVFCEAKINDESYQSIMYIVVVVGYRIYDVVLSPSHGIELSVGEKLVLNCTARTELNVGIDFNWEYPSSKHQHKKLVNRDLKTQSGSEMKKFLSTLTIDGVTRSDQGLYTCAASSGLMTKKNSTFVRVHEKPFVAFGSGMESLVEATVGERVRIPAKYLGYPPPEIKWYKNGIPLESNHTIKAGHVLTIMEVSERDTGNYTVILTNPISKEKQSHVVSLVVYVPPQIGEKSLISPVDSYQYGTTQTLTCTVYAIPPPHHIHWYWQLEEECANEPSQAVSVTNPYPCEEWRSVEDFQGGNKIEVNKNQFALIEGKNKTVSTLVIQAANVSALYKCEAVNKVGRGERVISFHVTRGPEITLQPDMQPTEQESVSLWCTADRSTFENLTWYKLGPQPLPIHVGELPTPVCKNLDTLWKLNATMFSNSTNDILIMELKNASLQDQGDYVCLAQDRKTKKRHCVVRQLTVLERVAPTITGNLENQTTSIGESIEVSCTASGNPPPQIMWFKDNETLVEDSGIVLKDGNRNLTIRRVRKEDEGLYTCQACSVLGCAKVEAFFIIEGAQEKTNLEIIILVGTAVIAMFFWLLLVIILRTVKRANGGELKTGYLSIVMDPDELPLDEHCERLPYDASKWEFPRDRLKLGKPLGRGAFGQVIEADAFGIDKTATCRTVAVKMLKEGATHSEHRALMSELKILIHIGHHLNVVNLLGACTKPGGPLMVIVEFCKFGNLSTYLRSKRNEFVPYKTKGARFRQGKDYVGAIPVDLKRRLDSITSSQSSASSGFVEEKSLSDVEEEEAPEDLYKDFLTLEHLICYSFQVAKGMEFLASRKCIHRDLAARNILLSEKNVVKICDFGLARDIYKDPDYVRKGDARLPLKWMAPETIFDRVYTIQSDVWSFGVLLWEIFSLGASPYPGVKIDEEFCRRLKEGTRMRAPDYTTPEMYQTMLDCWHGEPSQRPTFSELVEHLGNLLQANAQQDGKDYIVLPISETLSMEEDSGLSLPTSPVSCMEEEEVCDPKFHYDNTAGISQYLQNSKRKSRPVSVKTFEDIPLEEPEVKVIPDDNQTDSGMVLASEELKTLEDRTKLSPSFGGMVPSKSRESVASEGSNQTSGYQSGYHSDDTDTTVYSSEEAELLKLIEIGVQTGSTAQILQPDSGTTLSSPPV
Procedure, shortened: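 ELISA with purified recombinant kinase on plates precoated with poly(Glu,Tyr) 4:1 at 20 µg/mL. ATP 10 µM in HEPES pH 7.4 buffer with MgCl2, MnCl2, Na3VO4 and DTT. Run 60 min at 37 °C. Detected with anti-phosphotyrosine PY99, HRP secondary antibody and o-phenylenediamine, read at 490 nm. Inhibition % = [1 − A490/A490 control]×100. 1% DMSO as negative control.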

NCI-H1581 = experiment: Antitumor activity against human NCI-H1581 cells xenografted in po dosed nude mouse assessed as tumor growth inhibition administered as qd for 7 to 10 days; format: functional, organism-based
Procedure, shortened: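 Female nude mice, 4-6 weeks old. NCI-H1581 cells (5×10^6 in 200 µL) injected s.c., grown to 700-800 mm³, then 1-mm³ fragments implanted s.c. by trocar. At 100-150 mm³ animals were randomized (vehicle n=12, treated n=6) and dosed orally once daily for 7 days. Tumours measured twice weekly, volume = length×width²/2. TGI calculated from change in tumour volume versus vehicle on the final day, with Student's t-test.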

[11] = molecular target: Fibroblast growth factor receptor 2 (Homo sapiens) (UniProt P21802); experiment: Inhibition of FGFR2 (unknown origin) at 100 nM relative to control; procedure, shortened: as §1
Chain of Fibroblast growth factor receptor 2 (Homo sapiens) (P21802 22-821 limits assumed): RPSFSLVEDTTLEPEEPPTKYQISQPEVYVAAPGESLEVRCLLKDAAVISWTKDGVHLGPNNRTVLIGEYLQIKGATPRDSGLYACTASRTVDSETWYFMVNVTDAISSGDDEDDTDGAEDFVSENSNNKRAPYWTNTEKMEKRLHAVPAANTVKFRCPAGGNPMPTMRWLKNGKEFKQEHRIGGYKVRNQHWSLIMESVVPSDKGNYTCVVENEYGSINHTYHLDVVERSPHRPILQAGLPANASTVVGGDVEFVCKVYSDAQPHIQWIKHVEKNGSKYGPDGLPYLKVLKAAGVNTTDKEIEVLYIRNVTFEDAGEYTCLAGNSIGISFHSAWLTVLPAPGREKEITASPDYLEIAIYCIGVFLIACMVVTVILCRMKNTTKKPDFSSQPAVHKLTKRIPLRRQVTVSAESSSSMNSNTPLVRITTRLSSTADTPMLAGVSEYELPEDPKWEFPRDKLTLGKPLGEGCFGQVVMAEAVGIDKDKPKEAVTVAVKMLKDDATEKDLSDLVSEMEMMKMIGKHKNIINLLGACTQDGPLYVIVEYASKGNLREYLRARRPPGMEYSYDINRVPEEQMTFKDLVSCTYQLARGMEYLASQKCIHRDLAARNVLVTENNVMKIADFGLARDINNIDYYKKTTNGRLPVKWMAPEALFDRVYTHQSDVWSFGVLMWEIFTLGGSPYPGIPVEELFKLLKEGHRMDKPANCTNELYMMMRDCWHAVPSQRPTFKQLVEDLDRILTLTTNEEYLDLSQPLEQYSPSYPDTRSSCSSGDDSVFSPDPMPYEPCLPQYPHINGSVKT

[12] = molecular target: Receptor tyrosine-protein kinase erbB-4 (Homo sapiens) (UniProt Q15303); experiment: Inhibition of ErbB4 (unknown origin) at 10 nM relative to control; procedure, shortened: as §1
[13] = Permeability in human Caco2 cells at 5 uM after 120 mins by LC-MS/MS analysis relative to control; format: ADME, cell-based; details: Caco-2, read-out: Fabs
Procedure, shortened: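 Caco-2 (C2BBe1) monolayers grown confluent on collagen-coated transwell membranes. Buffer is HBSS with 10 mM HEPES at pH 7.4 and pH 6.8. Compound 5 µM added to the apical or basolateral side; duplicate samples taken at 120 min and analysed by LC-MS/MS. Results given as Papp A→B and B→A and efflux ratio B→A/A→B.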

[14] = molecular target: Tyrosine-protein kinase JAK2 (Homo sapiens) (UniProt O60674); experiment: Inhibition of JAK2 (unknown origin) at 1000 nM relative to control; procedure, shortened: as §1

inhibition [1]: 83.4%
pIC50 (NCI-H2286 [3]): 7.03
inhibition [4]: 5.4%
inhibition [5]: -2.8%
inhibition [6]: 2.5%
inhibition [7]: 3.8%
inhibition [8]: Active
pIC50 [9]: 7.51
inhibition [10]: 99.2%
inhibition [11]: 95%
inhibition [12]: 0%
Fa at 2 h, 5 µM [13]: 48.6%
inhibition [14]: 16.8%
Compound: Cc1ccc(C(=O)Nc2cccc(C(F)(F)F)c2)cc1-c1ccc2c(-c3cnn(C4CC4)c3)n[nH]c2c1
inhibition in vivo at 10 mg/kg (NCI-H2286 [2]): 82.8%
TGI (NCI-H1581): Dose-dependent effect
